A short description of test [1]: Displacement of […] from rat-human hybrid NPY5 receptor expressed in CHO cells. In kind it is cell-based. The method, boiled down:
(§1)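 Competition binding on membranes (5-10 µg protein) from CHO cells stably expressing human Y1, Y2 or rat-human hybrid Y5 receptors. Radioligand 0.2 nM 125I-PYY, incubated with a range of peptide concentrations in 50 mM HEPES pH 7.3, 0.1% BSA, 2.5 mM CaCl2 and 1 mM MgCl2 for 90 min at room temperature. Bound ligand separated on PEI-treated glass fibre filters, washed with PBS and γ-counted. 1 µM NPY defined nonspecific binding. Duplicate points, three experiments, nonlinear regression.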

In test [2] the target is T1, Neuropeptide Y receptor type 1 (Homo sapiens) (UniProt P25929).
T1 sequence (whole entry): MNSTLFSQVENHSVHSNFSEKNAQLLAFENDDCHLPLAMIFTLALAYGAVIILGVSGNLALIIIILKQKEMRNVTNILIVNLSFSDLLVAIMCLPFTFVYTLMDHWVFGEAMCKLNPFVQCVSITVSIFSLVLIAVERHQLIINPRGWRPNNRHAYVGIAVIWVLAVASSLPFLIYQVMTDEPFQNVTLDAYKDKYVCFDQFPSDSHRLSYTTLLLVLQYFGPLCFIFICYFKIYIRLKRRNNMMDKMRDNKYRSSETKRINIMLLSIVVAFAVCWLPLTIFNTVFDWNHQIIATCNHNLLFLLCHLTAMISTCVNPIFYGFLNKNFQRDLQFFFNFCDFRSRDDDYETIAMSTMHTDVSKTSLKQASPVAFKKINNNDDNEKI
The experiment in a line: Antagonist activity against human NPY1 receptor in CHO cells by inhibition of forskolin-stimulated cAMP synthesis. In kind it is functional, cell-based.

Test [3] is described as follows: Selectivity for human NPY4 over rat-human hybrid NPY5 receptor.
The species named for test [4] is Homo sapiens. The experiment in a line: Selectivity for human NPY4 over NPY1 receptor.
The species named for test [5] is Homo sapiens. The experiment in a line: Selectivity for human NPY4 over NPY2 receptor.
Test [6] addresses T2, Neuropeptide Y receptor type 4 (Homo sapiens, UniProt P50391). As to the kind of experiment: Agonist activity at human NPY4 receptor in CHO cells by inhibition of forskolin-stimulated cAMP synthesis.
Test [7] deals with T3, Neuropeptide Y receptor type 1 (Homo sapiens, UniProt P25929).
T3 sequence (P25929 whole entry): T1 sequence (whole entry)
The experiment in a line: Displacement of […] from human NPY1 receptor expressed in CHO cells. The class given is cell-based. The method, boiled down: as §1

Test [8] has as its target T4, Neuropeptide Y receptor type 2 (Homo sapiens, UniProt P49146).
T4 sequence (P49146 whole entry): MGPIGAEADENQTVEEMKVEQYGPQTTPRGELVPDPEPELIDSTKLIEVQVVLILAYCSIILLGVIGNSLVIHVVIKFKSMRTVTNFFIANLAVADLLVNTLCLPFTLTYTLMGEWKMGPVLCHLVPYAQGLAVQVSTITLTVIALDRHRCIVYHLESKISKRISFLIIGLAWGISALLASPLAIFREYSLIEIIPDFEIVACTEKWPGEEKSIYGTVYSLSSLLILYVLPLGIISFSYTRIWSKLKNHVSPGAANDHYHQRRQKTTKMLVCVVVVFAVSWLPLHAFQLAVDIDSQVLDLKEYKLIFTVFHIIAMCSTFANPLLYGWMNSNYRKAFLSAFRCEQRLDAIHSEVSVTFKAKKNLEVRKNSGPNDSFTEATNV
The experiment in a line: Displacement of […] from human NPY2 receptor expressed in CHO cells. In kind it is cell-based. The method, boiled down: as §1

For test [9], the target named is T2, Neuropeptide Y receptor type 4. As to the kind of experiment: Displacement of [125I]hPP from human NPY4 receptor expressed in CHO cells. In kind it is cell-based. In outline:
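Y4 binding used membranes from CHO cells stably expressing cloned human Y4, with 125I-PP as radioligand. Competing peptides were tested over a range of concentrations in 50 mM HEPES pH 7.3, 0.1% BSA, 2.5 mM CaCl2 and 1 mM MgCl2 for 90 min at room temperature. Separation was by filtration and γ-counting. Nonspecific binding was taken with 1 µM PP. Duplicate points, three experiments, nonlinear regression.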

The record followed here is ChEMBL document CHEMBL1146122, “Neuropeptide Y (NPY) Y4 receptor selective agonists based on NPY(32-36): development of an anorectic Y4 receptor selective agonist with picomolar affinity” (J Med Chem, 2006).

Positions of bridges follow the written chain, without caps; N, C: chain ends. Non-standard residues stand in square brackets, D forms with d. Residues, ends and D or L forms follow the SMILES beside them. Chains are numbered I, II in the order given. Nva = CCC[C@H](N)C(=O)O

T2 sequence (P50391 whole entry): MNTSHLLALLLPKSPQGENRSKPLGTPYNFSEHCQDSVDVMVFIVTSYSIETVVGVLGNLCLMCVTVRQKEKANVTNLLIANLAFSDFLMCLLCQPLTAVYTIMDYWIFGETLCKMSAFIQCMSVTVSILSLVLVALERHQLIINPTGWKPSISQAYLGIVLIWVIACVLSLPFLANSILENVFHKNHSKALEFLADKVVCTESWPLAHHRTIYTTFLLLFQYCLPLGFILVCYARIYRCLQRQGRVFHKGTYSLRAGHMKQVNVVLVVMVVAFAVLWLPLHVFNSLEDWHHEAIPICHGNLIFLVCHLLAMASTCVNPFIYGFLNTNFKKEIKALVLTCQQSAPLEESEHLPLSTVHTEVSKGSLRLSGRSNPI

As usually defined, the Ki is a dissociation constant, usually derived from enzyme kinetics or from competition with a known ligand. A higher Ki goes with a looser hold on the target. In general, Kb refers to the affinity of an antagonist, worked out from how it opposes an agonist. In the case of `CCC[C@H](NC(=O)[C@H](CCCN=C(N)N)NC(=O)[C@H](Cc1c[nH]c2ccccc12)NC(=O)[C@@H](N)CSSC[C@H](N)C(=O)N[C@@H](Cc1c[nH]c2ccccc12)C(=O)N[C@@H](CCCN=C(N)N)C(=O)N[C@@H](CCC)C(=O)N[C@@H](CCCN=C(N)N)C(=O)N[C@@H](Cc1ccc(O)cc1)C(N)=O)C(=O)N[C@@H](CCCN=C(N)N)C(=O)N[C@@H](Cc1ccc(O)cc1)C(N)=O` (I: H-CWR[Nva]RY-NH2 / II: H-CWR[Nva]RY-NH2; disulfide I:1-II:1), the Ki in test [1] turned out to be 770 nM. The compound further yielded an antagonist dissociation constant (Kb) in [2] of 1730 nM. Also, the Selectivity ratio in [3] came out at 30; in the test filed under Homo sapiens [4], 10; in the test filed under Homo sapiens [5] it was 110.
In the case of `CCC[C@H](NC(=O)[C@H](CCCN=C(N)N)NC(=O)[C@H](Cc1c[nH]c2ccccc12)NC(=O)[C@@H](N)CCCC[C@H](N)C(=O)N[C@@H](Cc1c[nH]c2ccccc12)C(=O)N[C@@H](CCCN=C(N)N)C(=O)N[C@@H](CCC)C(=O)N[C@@H](CCCN=C(N)N)C(=O)N[C@@H](Cc1ccc(O)cc1)C(N)=O)C(=O)N[C@@H](CCCN=C(N)N)C(=O)N[C@@H](Cc1ccc(O)cc1)C(N)=O` (stereo in doubt; 4A) [listing 1 of 2 here], the figures for the Selectivity ratio (in test [3]; in the test listed under Homo sapiens [4]; in the test filed under Homo sapiens [5]) were 30, 20 and 100, respectively.
As usually defined, the EC50 is the midpoint of the concentration-response curve. The compound `CCC[C@H](NC(=O)[C@H](CCCN=C(N)N)NC(=O)[C@H](Cc1c[nH]c2ccccc12)NC(=O)[C@@H](N)CC[C@H](N)C(=O)N[C@@H](Cc1c[nH]c2ccccc12)C(=O)N[C@@H](CCCN=C(N)N)C(=O)N[C@@H](CCC)C(=O)N[C@@H](CCCN=C(N)N)C(=O)N[C@@H](Cc1ccc(O)cc1)C(N)=O)C(=O)N[C@@H](CCCN=C(N)N)C(=O)N[C@@H](Cc1ccc(O)cc1)C(N)=O` returned an EC50 in [6] of 460 nM. Also, the inhibition constant Ki in test [1] amounted to 330 nM; in test [7] it was 140 nM; in [8] it was 360 nM; in [9], 4.2 nM. The Selectivity ratio in test [3] stood at 78; in the test filed under Homo sapiens [4], 34; in the test filed under Homo sapiens [5], 85.
Consider `CCC[C@H](NC(=O)[C@H](CCCN=C(N)N)NC(=O)[C@H](Cc1c[nH]c2ccccc12)NC(=O)[C@@H](N)CCC[C@H](N)C(=O)N[C@@H](Cc1c[nH]c2ccccc12)C(=O)N[C@@H](CCCN=C(N)N)C(=O)N[C@@H](CCC)C(=O)N[C@@H](CCCN=C(N)N)C(=O)N[C@@H](Cc1ccc(O)cc1)C(N)=O)C(=O)N[C@@H](CCCN=C(N)N)C(=O)N[C@@H](Cc1ccc(O)cc1)C(N)=O` (stereo in doubt; 2B) [listing 1 of 2 here], for which, in test [6], a half-maximal response (EC50) required 220 nM. In addition, the Ki in test [1] was 2280 nM; in [7], 140 nM; in test [8], 260 nM; in test [9], 4.1 nM.
Consider `CCC[C@H](NC(=O)[C@H](CCCN=C(N)N)NC(=O)[C@H](Cc1c[nH]c2ccccc12)NC(=O)[C@@H](N)CCCC[C@H](N)C(=O)N[C@@H](Cc1c[nH]c2ccccc12)C(=O)N[C@@H](CCCN=C(N)N)C(=O)N[C@@H](CCC)C(=O)N[C@@H](CCCN=C(N)N)C(=O)N[C@@H](Cc1ccc(O)cc1)C(N)=O)C(=O)N[C@@H](CCCN=C(N)N)C(=O)N[C@@H](Cc1ccc(O)cc1)C(N)=O` (stereo in doubt; 4B), for which the Selectivity ratio in test [3] was 140; in the test filed under Homo sapiens [4] it was 40; in the test filed under Homo sapiens [5] it was 270.
On to `CCC[C@H](NC(=O)[C@H](CCCN=C(N)N)NC(=O)[C@H](Cc1c[nH]c2ccccc12)NC(=O)[C@@H](N)CCC[C@H](N)C(=O)N[C@@H](Cc1c[nH]c2ccccc12)C(=O)N[C@@H](CCCN=C(N)N)C(=O)N[C@@H](CCC)C(=O)N[C@@H](CCCN=C(N)N)C(=O)N[C@@H](Cc1ccc(O)cc1)C(N)=O)C(=O)N[C@@H](CCCN=C(N)N)C(=O)N[C@@H](Cc1ccc(O)cc1)C(N)=O` (stereo in doubt; 2B) [listing 2 of 2 here], for which the Selectivity ratio came to 550 in test [3], 40 in the test listed under Homo sapiens [4] and 60 in the test filed under Homo sapiens [5].
In turn, `CCC[C@H](NC(=O)[C@H](CCCN=C(N)N)NC(=O)[C@H](Cc1c[nH]c2ccccc12)NC(=O)[C@H](Cc1ccc(O)cc1)NC(=O)[C@H](CCCN=C(N)N)NC(=O)[C@H](CCC)NC(=O)[C@H](CCCN=C(N)N)NC(=O)[C@@H](N)Cc1c[nH]c2ccccc12)C(=O)N[C@@H](CCCN=C(N)N)C(=O)N[C@@H](Cc1ccc(O)cc1)C(N)=O` (H-WR[Nva]RYWR[Nva]RY-NH2) had an EC50 in test [6] of 290 nM. Further, the Ki was 250 nM in test [1], 220 nM in test [7], 1050 nM in [8] and 5.3 nM in test [9]. The same compound displayed a Kb in test [2] of 320 nM. In addition, the figures for the Selectivity ratio (in test [3]; in the test filed under Homo sapiens [4]; in the test listed under Homo sapiens [5]) were 50, 50 and 200, respectively.
For the compound `CCC[C@H](NC(=O)[C@H](CCCN=C(N)N)NC(=O)[C@H](Cc1c[nH]c2ccccc12)NC(=O)[C@@H](N)CCC[C@H](N)C(=O)N[C@@H](Cc1c[nH]c2ccccc12)C(=O)N[C@@H](CCCN=C(N)N)C(=O)N[C@@H](CCC)C(=O)N[C@@H](CCCN=C(N)N)C(=O)N[C@@H](Cc1ccc(O)cc1)C(N)=O)C(=O)N[C@@H](CCCN=C(N)N)C(=O)N[C@@H](Cc1ccc(O)cc1)C(N)=O` (stereo in doubt; 2A) [listing 1 of 2 here], the figures for the Selectivity ratio (in test [3]; in the test filed under Homo sapiens [4]; in the test listed under Homo sapiens [5]) were 500, 30 and 70, respectively.
In turn, `CCC[C@H](NC(=O)[C@H](CCCN=C(N)N)NC(=O)[C@H](Cc1c[nH]c2ccccc12)NC(=O)[C@@H](N)CCC[C@H](N)C(=O)N[C@@H](Cc1c[nH]c2ccccc12)C(=O)N[C@@H](CCCN=C(N)N)C(=O)N[C@@H](CCC)C(=O)N[C@@H](CCCN=C(N)N)C(=O)N[C@@H](Cc1ccc(O)cc1)C(N)=O)C(=O)N[C@@H](CCCN=C(N)N)C(=O)N[C@@H](Cc1ccc(O)cc1)C(N)=O` (stereo in doubt; 2A) [listing 2 of 2 here] displayed an EC50 in test [6] of 200 nM. Besides, the Ki in test [1] worked out at 2160 nM; in test [7], 120 nM; in test [8], 310 nM; in [9], 4.3 nM.
In test [6], `CCC[C@H](NC(=O)[C@H](CCCNC(=N)N)NC(=O)[C@H](Cc1c[nH]c2ccccc12)NC(=O)[C@@H](N)CSSC[C@H](N)C(=O)N[C@@H](Cc1c[nH]c2ccccc12)C(=O)N[C@@H](CCCNC(=N)N)C(=O)N[C@@H](CCC)C(=O)N[C@@H](CCCNC(=N)N)C(=O)N[C@@H](Cc1ccc(O)cc1)C(N)=O)C(=O)N[C@@H](CCCNC(=N)N)C(=O)N[C@@H](Cc1ccc(O)cc1)C(N)=O` (I: H-CWR[Nva]RY-NH2 / II: H-CWR[Nva]RY-NH2; disulfide I:1-II:1) displayed a concentration for a half-maximal effect (EC50) of 570 nM. The Ki was 340 nM in test [7], over 3000 nM in [8] and 30 nM in test [9].
With `CCC[C@H](NC(=O)[C@H](CCCN=C(N)N)NC(=O)[C@H](Cc1c[nH]c2ccccc12)NC(=O)[C@@H](N)CCCC[C@H](N)C(=O)N[C@@H](Cc1c[nH]c2ccccc12)C(=O)N[C@@H](CCCN=C(N)N)C(=O)N[C@@H](CCC)C(=O)N[C@@H](CCCN=C(N)N)C(=O)N[C@@H](Cc1ccc(O)cc1)C(N)=O)C(=O)N[C@@H](CCCN=C(N)N)C(=O)N[C@@H](Cc1ccc(O)cc1)C(N)=O` (stereo in doubt; 4A) [listing 2 of 2 here], a half-maximal effect in test [6] (EC50) was put at 430 nM. For the same compound, the Ki in test [1] turned out to be 120 nM; in test [7], 90 nM; in [8] it was 390 nM; in test [9], 4.1 nM.
